Assay results collected from several papers.
Protocols differ between the studies behind these lines.
Target: Cyclin-dependent kinase 17 (CDK17, Homo sapiens, UniProt Q00537)

observed	method	concentration	remaining binding [%]	SMILES
binding	–	1 µM	97	CN(C)c1ncc(F)c(-c2cnn3ncccc23)n1
binding	competition with immobilised ligand	1 µM	100	COc1cnc(Nc2cccc(S(N)(=O)=O)c2)nc1N1CCN(c2ccccc2)CC1
binding	–	1 µM	100	N[C@H]1CCN(c2nccc(-c3cnn4ncccc34)n2)C1
binding	competition with immobilised ligand	1 µM	64	O=C(c1ccc(Nc2nccc(-c3cc4ccccc4s3)n2)cc1)N1CCC(N2CCCC2)CC1
cell-free assay	competition with immobilised ligand	1 µM	93	CN1CCN(c2cnc3c(C4CCN(C(=O)c5ccc(OC(F)(F)F)cc5N)CC4)ncnc3c2)CC1
binding	competition with immobilised ligand	10 µM	72	c1cncc(-c2cccc(Nc3nccc(NC4CCCCC4)n3)c2)c1
cell-free assay	competition with immobilised ligand	1 µM	100	C[C@@]1(Cc2ccc(C#N)cc2)C(=O)N(c2cc(Cl)cc(Cl)c2)c2ncc(C(=O)NC3(c4nc(C5CCC5)no4)CC3)n21
binding	–	1 µM	0	C[C@H]1CCN(c2nccc(-c3cnn4ncccc34)n2)C1
cell-free assay	competition with immobilised ligand	1 µM	87.2	CC1=C(C#N)[C@@H](c2ccc3[nH]nc(C)c3c2)C(C#N)=C(c2ccc(Cl)cc2)N1
binding	competition with immobilised ligand	1 µM	31	O=C(NCCCN1CCOCC1)c1ccc(Nc2ncc(Cl)c(-c3ccc(Cl)s3)n2)cc1
binding	–	1 µM	100	F[C@@H]1CCN(c2nccc(-c3cnn4ncccc34)n2)C1
cell-free assay	competition with immobilised ligand	1 µM	100	C[C@H](NC(=O)c1cnc2n1[C@](C)(Cc1ccc(C#N)cc1)C(=O)N2c1cc(Cl)c(F)c(Cl)c1)C(=O)NC1(c2ccccn2)CC1
binding	competition with immobilised ligand	1 µM	100	CCN1CCN(Cc2ccc(C(=O)Nc3ccc(C)c(Oc4ccc5c(c4)CC(=O)N5)c3)cc2C(F)(F)F)CC1
binding	competition with immobilised ligand	1 µM	93	CNC(=O)[C@@H]1CC[C@@H](n2c(-c3ccc4cnccc4c3)nc3ccc(C(=O)NCc4cccc(C(N)=O)c4)cc32)C1
binding	competition with immobilised ligand	1 µM	9.2	Cc1cnc(Nc2ccc(C(=O)N3CCC(N4CCCC4)CC3)cc2)nc1-c1cc2ccccc2s1
binding	–	1 µM	100	CN(c1nccc(-c2cnn3ncccc23)n1)C1CC1
cell-free assay	competition with immobilised ligand	1 µM	100	CN(C)C(=O)Cn1cc(-c2nc(C3(c4ccc(-c5cnc(N)nc5)cc4)CC3)no2)cn1
binding	–	1 µM	100	COc1ccnn2ncc(-c3ccnc(N(C)C)n3)c12
binding	competition with immobilised ligand	1 µM	66	O=C(NCC1CCOCC1)c1n[nH]cc1NC(=O)c1c(F)cccc1F
cell-free assay	competition with immobilised ligand	1 µM	100	Cc1noc([C@H]2C[C@@H](c3ccc(C(F)(F)F)cc3)CN(C(=O)N3CCS(=O)(=O)C3)C2)n1
